Experimental data reported in ChEMBL document CHEMBL4145617, “Chloramphenicol Derivatives with Antibacterial Activity Identified by Functional Metagenomics” (2018).
In brackets after ≈: the same amount, converted by molar mass. Activity calls are given as the source filed them. The rule behind the calls is not given here.

Tests used:
Staphylococcus aureus [1] = assay: Growth inhibition of Staphylococcus aureus EAMC30 at 62.5 ug/ml by Alamar blue based CLSI method relative to control; format: functional; settings: read-out: GI
Staphylococcus aureus [2] = assay: Antimicrobial activity against methicillin-resistant Staphylococcus aureus ATCC 1708 at 200 ug/ml by Alamar blue based CLSI method; format: functional, organism-based
In short: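 S. aureus ATCC 1708 tested by a modified CLSI method. Samples were dissolved in DMSO and serially diluted in 20% DMSO/saline, and final test concentrations were 1/100th of the DMSO stock. MIC was taken as the lowest concentration with no detectable growth.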

Pseudomonas aeruginosa = assay: Antimicrobial activity against Pseudomonas aeruginosa ATCC 2108 at 200 ug/ml by Alamar blue based CLSI method; format: functional, organism-based
Escherichia coli = assay: Antimicrobial activity against Escherichia coli ATCC 2452 at 200 ug/ml by Alamar blue based CLSI method; format: functional, organism-based
[3] = test system: Mycobacterium intracellulare; assay: Antimycobacterial activity against Mycobacterium intracellulare ATCC 23068 after 70 to 74 hrs by Alamar blue based CLSI method; format: functional
[4] = test system: Mycobacterium tuberculosis; assay: Antimycobacterial activity against Mycobacterium tuberculosis ATCC 25177 after 5 days by Alamar blue based CLSI method; format: functional; settings: H37Ra, 120 h

SMILES | inhibition of growth at 62.5 µg/mL (Staphylococcus aureus [1]) | Activity (Staphylococcus aureus [2]) | Activity (Pseudomonas aeruginosa) | Activity (Escherichia coli) | MIC [3] | MIC [4]
O=C(/C=C/c1ccccc1)O[C@H](c1ccc([N+](=O)[O-])cc1)[C@@H](CO)NC(=O)C(Cl)Cl | 35% | – | – | – | – | –
CCCC(=O)OC[C@@H](NC(=O)C(Cl)Cl)[C@H](OC(=O)CCC)c1ccc([N+](=O)[O-])cc1 | 11% | inactive | inactive | inactive | – | –
CC(=O)OC[C@@H](NC(=O)C(Cl)Cl)[C@H](O)c1ccc([N+](=O)[O-])cc1 | 15% | inactive | inactive | inactive | 25 µg/mL (≈ 68.5 µM) | –
CCC(=O)OC[C@@H](NC(=O)C(Cl)Cl)[C@H](O)c1ccc([N+](=O)[O-])cc1 | 72% | inactive | inactive | inactive | – | –
O=C(O[C@H](c1ccc([N+](=O)[O-])cc1)[C@@H](CO)NC(=O)C(Cl)Cl)c1ccc([N+](=O)[O-])cc1 | 59% | – | – | – | 12.5 µg/mL (≈ 26.5 µM) | 50 µg/mL (≈ 106 µM)
CCCC(=O)OC[C@@H](NC(=O)C(Cl)Cl)[C@H](O)c1ccc([N+](=O)[O-])cc1 | 36% | inactive | inactive | inactive | – | –
O=C(N[C@H](CO)[C@H](O)c1ccc([N+](=O)[O-])cc1)C(Cl)Cl [CHLORAMPHENICOL] | – | – | – | – | 25 µg/mL (≈ 77.4 µM) | > 100 µg/mL
CCCC(=O)OC[C@@H](NC(=O)C(Cl)Cl)[C@H](OC(=O)CC)c1ccc([N+](=O)[O-])cc1 | – | inactive | inactive | inactive | – | –
CCC(=O)OC[C@@H](NC(=O)C(Cl)Cl)[C@H](OC(C)=O)c1ccc([N+](=O)[O-])cc1 | – | inactive | inactive | inactive | – | –
CC(=O)O[C@H](c1ccc([N+](=O)[O-])cc1)[C@@H](CO)NC(=O)C(Cl)Cl | – | – | – | – | 25 µg/mL (≈ 68.5 µM) | –
CC(=O)OC[C@@H](NC(=O)C(Cl)Cl)[C@H](OC(C)=O)c1ccc([N+](=O)[O-])cc1 | – | inactive | inactive | inactive | – | –
CCC(=O)OC[C@@H](NC(=O)C(Cl)Cl)[C@H](OC(=O)CC)c1ccc([N+](=O)[O-])cc1 | 40% | inactive | inactive | inactive | – | –
CCCC(=O)O[C@H](c1ccc([N+](=O)[O-])cc1)[C@@H](COC(=O)CC)NC(=O)C(Cl)Cl | – | inactive | inactive | inactive | – | –
